# In ChEMBL document CHEMBL3421632, “Rational design of triazololipopeptides analogs of kisspeptin inducing a long-lasting increase of gonadotropins” (J Med Chem, 2015):
# The source made the active and inactive calls. No cut-off for these calls is given here. *1 amine or outer side, *2 acyl side, *3 side chain or, on linkers, in order; H or OH if unused. Where a SMILES comes first, the peptide text is derived from it. [ ]: non-standard residue; d: D form. X1 = O=C(Cn1cc([C@H](Cc2ccccc2)N[*:1])nn1)[*:2]
# How the values were obtained:
# [1] = Stability in Ile-de-France ewe serum assessed as intact compound level at 50 uM incubated for 6 hrs by HPLC method; format: ADME, cell-free, Ovis aries; conditions: female, sheep, read-out: Stability
# Procedure, shortened: (§1)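 Ile-de-France ewe serum, stored at −20 °C and preheated 30 min at 39 °C. Peptide at 50 μM final, with L-phenylalaninol internal calibrator, incubated at 39 °C. Proteins precipitated with MeCN and spun; supernatant run on RP-HPLC (2–52% MeCN/0.1% TFA over 5 min, UV 214 nm, plus MS). Intact peak given as % of t = 0 area; five independent experiments.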
# KiSS-1 receptor = KiSS-1 receptor (Homo sapiens, UniProt Q969F8); assay: Agonist activity at human wild-type KISS1R expressed in HEK293 cells assessed as induction of intracellular Ca2+ mobilization after 30 mins by Fluo4 NW Ca2+ assay; format: functional, cell-based
# KiSS-1 receptor, sequence (Q969F8 whole entry): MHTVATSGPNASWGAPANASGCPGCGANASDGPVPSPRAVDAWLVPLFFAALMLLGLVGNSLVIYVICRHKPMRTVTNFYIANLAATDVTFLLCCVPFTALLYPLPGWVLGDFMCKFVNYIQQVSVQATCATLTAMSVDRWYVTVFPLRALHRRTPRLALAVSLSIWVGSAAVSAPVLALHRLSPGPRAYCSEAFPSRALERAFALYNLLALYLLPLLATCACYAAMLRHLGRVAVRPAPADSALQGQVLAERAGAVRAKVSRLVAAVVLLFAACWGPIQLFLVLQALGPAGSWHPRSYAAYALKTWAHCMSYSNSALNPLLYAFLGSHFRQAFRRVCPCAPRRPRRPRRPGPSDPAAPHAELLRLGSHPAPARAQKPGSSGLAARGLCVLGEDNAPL
# Procedure, shortened: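 HEK293 stably expressing HA-tagged wild-type human KISS1R, plated 40 000 cells/well 48 h prior. Loaded with Fluo4 NW dye 30 min at 37 °C plus 30 min at rt. Basal read 5× at 7 s intervals, compound added (final 1 pM–1 μM), Ca2+ followed 7 min. Mean basal subtracted, AUC plotted against concentration, sigmoid fit gives EC50. Nontransfected HEK293 served as control.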
# [2] = Drug metabolism in Ile-de-France ewe serum treated with 50 uM Ac-Tyr-Asn-Trp-Asn-Ser-Phe-azaGly-Leu-Arg-Tyr-NH2 assessed as retention time incubated for 6 hrs by LC-MS method; format: ADME, cell-free, Ovis aries; conditions: sheep
# Ovis aries [3] = assay: Increase in maximal amplitude of plasma LH level in anoestrus Ile-de-France ewe at 5 nmol, iv by radioimmunoassay (reference value: 0.6 +/- 0.5 ng/ml); format: functional
# Procedure, shortened: (§2)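 Intact acyclic anoestrous Ile-de-France ewes (3–5 y, 55–70 kg), jugular catheter placed the day before. Single iv bolus of 1–15 nmol/ewe. Basal LH taken every 10 min for 30 min, then every 10 min for 2 h, every 20 min for 4 h, then hourly. Plasma LH by RIA (1051-CY-LH standard, sensitivity 0.1 ng/mL). Peak, duration and AUC derived; mean ± SEM, N = 4–6.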
# Homo sapiens = species on record: Homo sapiens; assay: Selectivity index, ratio of EC50 for human NPFF1R to EC50 for human wild-type KISS1R
# [4] = target: Neuropeptide FF receptor 1 (Homo sapiens, UniProt Q9GZQ6); assay: Agonist activity at human NPFF1R expressed in CHO cells assessed as effect on forskolin-induced cAMP accumulation after 15 mins by luminescence based assay; format: functional, cell-based
# Neuropeptide FF receptor 1, sequence (Q9GZQ6 whole entry): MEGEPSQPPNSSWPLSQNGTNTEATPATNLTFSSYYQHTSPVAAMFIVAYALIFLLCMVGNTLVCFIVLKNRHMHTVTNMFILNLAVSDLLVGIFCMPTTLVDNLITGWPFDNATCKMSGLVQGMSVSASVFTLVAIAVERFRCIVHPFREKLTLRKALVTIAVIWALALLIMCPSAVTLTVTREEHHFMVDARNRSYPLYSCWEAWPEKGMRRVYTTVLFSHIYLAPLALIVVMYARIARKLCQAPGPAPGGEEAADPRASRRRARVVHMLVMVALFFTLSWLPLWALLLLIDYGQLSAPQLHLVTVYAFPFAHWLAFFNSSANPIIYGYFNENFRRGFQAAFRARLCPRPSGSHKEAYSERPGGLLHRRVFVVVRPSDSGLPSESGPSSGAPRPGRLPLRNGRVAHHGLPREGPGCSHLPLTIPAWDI
# Procedure, shortened: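 CHO cells stably expressing hNPFF1R (Gαi-coupled), transfected with GloSensor; seeded 30 000 cells/well 24 h before, PBS-washed twice, loaded with GloSensor cAMP reagent 2 h. Compound added, luminescence read 15 min, then 300 nM forskolin + 0.25 mM IBMX added and read a further 120 min. Signal AUC plotted against concentration, sigmoid fit for EC50.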
# Ovis aries [5] = assay: Increase in total plasma LH level in anoestrus Ile-de-France ewe at 5 nmol, iv by radioimmunoassay; format: functional, organism-based; procedure, shortened: as §2
# Ovis aries [6] = assay: Increase in duration of increase of plasma LH level in anoestrus Ile-de-France ewe at 5 nmol, iv by radioimmunoassay; format: functional; procedure, shortened: as §2
# [7] = Stability in Ile-de-France ewe serum assessed as intact compound level at 50 uM incubated for 1 hr by HPLC method; format: ADME, cell-free, Ovis aries; conditions: sheep, BLD = below limit of detection; procedure, shortened: as §1
molecule,measurement,setting,value
CC(=O)N[C@@H](Cc1ccc(O)cc1)C(=O)N[C@@H](CC(N)=O)C(=O)N[C@@H](Cc1c[nH]c2ccccc12)C(=O)N[C@@H](CC(N)=O)C(=O)N[C@@H](CO)C(=O)N[C@@H](Cc1ccccc1)c1cn(CC(=O)N[C@@H](CC(C)C)C(=O)N[C@@H](CCCNC(=N)N)C(=O)N[C@@H](Cc2ccc(O)cc2)C(N)=O)nn1 (Ac-YNWNS[X1]LRY-NH2),"remaining at 6 h, 50 µM",[1],61.4%
same,EC50,KiSS-1 receptor,0.6 nM
CC(C)C[C@H](N)C(=O)N[C@@H](CCCNC(=N)N)C(=O)N[C@@H](Cc1ccc(O)cc1)C(N)=O (H-Leu-Arg-Tyr-NH2),Retention_time,[2],7.57 min
Ac-K(Ac)NWNSFGLRY-NH2,EC50,KiSS-1 receptor,0.9 nM
Ac-YK(Ac)WNSFGLRY-NH2,EC50,KiSS-1 receptor,0.1 nM
Ac-YNK(Ac)NSFGLRY-NH2,EC50,KiSS-1 receptor,0.08 nM
Ac-YNWK(Ac)SFGLRY-NH2,EC50,KiSS-1 receptor,13.9 nM
Ac-YNWNK(Ac)FGLRY-NH2,EC50,KiSS-1 receptor,7.2 nM
Ac-YNWNSF-OH,Retention_time,[2],9.51 min
Ac-YNWNSFGLRY-NH2,"remaining at 6 h, 50 µM",[1],2.6%
same,Activity,Ovis aries [3],3.9 ng/mL
same,Ratio EC50,Homo sapiens,> 10000
same,EC50,[4],> 5000 nM
same,Activity,Ovis aries [5],Active
same,EC50,KiSS-1 receptor,0.07 nM
same,Activity,Ovis aries [6],Active
H-YNWNSFGLRY-NH2,Activity,Ovis aries [3],3.3 ng/mL
same,Stability,[7],BLD
same,EC50,KiSS-1 receptor,2.5 nM
